Data as given in ChEMBL document CHEMBL3098047, “Design, synthesis and structure-activity relationships of substituted oxazole-benzamide antibacterial inhibitors of FtsZ” (Bioorg Med Chem Lett, 2014).
Converted amounts (≈) assume the structure as drawn.

Experiments:
[1] = target: T1, Cell division protein FtsZ (Staphylococcus aureus) (UniProt P0A031); assay: Inhibition of Staphylococcus aureus ATCC 29213 FtsZ-mediated cell division phenotype
T1 sequence (whole entry): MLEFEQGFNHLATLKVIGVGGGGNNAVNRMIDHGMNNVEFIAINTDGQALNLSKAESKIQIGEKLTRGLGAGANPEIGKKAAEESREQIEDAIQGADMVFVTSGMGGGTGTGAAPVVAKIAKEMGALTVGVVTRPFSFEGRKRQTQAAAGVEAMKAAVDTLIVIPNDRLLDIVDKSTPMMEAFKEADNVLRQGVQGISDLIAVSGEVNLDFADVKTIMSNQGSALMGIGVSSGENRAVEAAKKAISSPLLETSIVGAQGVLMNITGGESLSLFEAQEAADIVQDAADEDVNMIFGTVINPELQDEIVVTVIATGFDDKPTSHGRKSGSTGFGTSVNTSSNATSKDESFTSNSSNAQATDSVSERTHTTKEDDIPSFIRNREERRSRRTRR
Outline: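 S. aureus ATCC 29213 cell division inhibition assay run alongside MIC testing; value is the lowest concentration at which an inhibition of cell division phenotype was seen (µg/mL).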

[2] = Kinetic solubility of the compound in PBS buffer at pH 7.4 after 24 hrs by turbidimetric method; format: physicochemical; details: read-out: Kinetic_solubility
Outline: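 Turbidimetric: doubling dilutions in DMSO diluted twenty-fold into PBS pH 7.4, equilibrated 24 h at room temperature, absorbance read at 620 nm. Value is highest concentration with no measurable precipitate.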

[3] = Volume of distribution in Balb/c mouse at 3 mg/kg, iv by LC-MS/MS analysis; format: ADME, organism-based; design: dose 3 mg/kg, route intravenous; details: in vivo
[4] = Chemical stability of the compound in PBS buffer assessed as compound remaining at 10 uM at pH 7.4 after 24 hrs by LC-MS/MS analysis; format: physicochemical; details: read-out: Stability
Outline: (§1)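 Compound at 10 μM in PBS pH 7.4 or neat mouse plasma, 5% v/v DMSO final, incubated 24 h at 37 °C. Samples extracted with acetonitrile and centrifuged; supernatant analysed by LC-MS; reported as % remaining.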

[5] = Half life in Balb/c mouse at 3 mg/kg, iv by LC-MS/MS analysis; format: ADME, organism-based; design: dose 3 mg/kg, route intravenous; details: in vivo
[6] = Initial plasma concentration in Balb/c mouse at 3 mg/kg, iv by LC-MS/MS analysis; format: ADME, organism-based; design: dose 3 mg/kg, route intravenous
[7] = Metabolic stability in mouse plasma assessed as compound remaining at 10 uM after 24 hrs by LC-MS/MS analysis; format: ADME, cell-free; details: read-out: Stability; outline: as §1
Staphylococcus aureus [8] = assay: Antibacterial activity against Staphylococcus aureus harboring FtsZ G196A mutant by broth microdilution method; format: functional
Outline: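 S. aureus ATCC 29213 derivative with G196A substitution in FtsZ; MIC by broth microdilution following CLSI guidelines; reported in µg/mL.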

[9] = Half life in mouse microsomes at 10 uM by LC-MS/MS analysis; format: ADME, Microsome
Outline: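 Mouse microsomes at 1 mg/mL protein, compound 10 μM, 0.1% v/v DMSO final; started with 1 mM NADPH, stopped with DMSO at 0, 10, 30, 60 min. Acetonitrile extraction, centrifugation, LC-MS of supernatant; half-life in min.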

[10] = Clearance in Balb/c mouse at 3 mg/kg, iv by LC-MS/MS analysis; format: ADME, organism-based; design: dose 3 mg/kg, route intravenous; details: in vivo
[11] = AUC in Balb/c mouse at 3 mg/kg, iv by LC-MS/MS analysis; format: ADME, organism-based; design: dose 3 mg/kg, route intravenous; details: plasma
[12] = Half life in CD-1 mouse hepatocytes at 10 uM by LC-MS/MS analysis; format: ADME, cell-based, Hepatocyte
Outline: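 Cryopreserved CD-1 mouse hepatocytes (5×10^4 cells), compound 10 μM in duplicate, 0.5% v/v DMSO final; stopped with DMSO at seven time points up to 120 min. Acetonitrile extraction, centrifugation, LC-MS of supernatant; half-life in min.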

Staphylococcus aureus [13] = assay: Antibacterial activity against Staphylococcus aureus ATCC 29213 by broth microdilution method; format: functional
Outline: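 Broth microdilution MIC per CLSI guidelines against S. aureus ATCC 29213; MIC in µg/mL.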

Row | SMILES | MIC [1] [µg/mL] | solubility kinetic at 24 h [2] [µg/mL] | Vd [3] [L/kg] | remaining at 24 h, 10 µM [4] [%] | half-life [5] [h] | C0 [6] [ng/mL] | remaining at 24 h, 10 µM [7] [%] | MIC (Staphylococcus aureus [8]) [µg/mL] | half-life at 10 µM [9] [h] | clearance [10] [mL/min/kg] | AUC [11] [ng·h/mL] | half-life at 10 µM [12] [h] | MIC (Staphylococcus aureus [13]) [µg/mL]
1 | NC(=O)c1c(F)ccc(OC(CO)c2nc(-c3ccc(C(F)(F)F)cc3)c(Br)o2)c1F (racemic) | 0.5 (≈ 0.986 µM) | 100 (≈ 197 µM) | 1.3 | 102 | 2.12 | 4200 | 100 | 8 (≈ 15.8 µM) | > 2 | 7 | 6700 | 1.19 | 0.25 (≈ 0.493 µM)
2 | CCc1oc(COc2ccc(F)c(C(N)=O)c2F)nc1-c1ccc(OC)cc1 | 0.12 (≈ 0.309 µM) |  | 4.3 | 97 | 0.167 | 1100 | 100 | > 64 | 1.19 | 319 | 200 | 0.39 | 0.12 (≈ 0.309 µM)
3 | CC(Oc1ccc(F)c(C(N)=O)c1F)c1nc(-c2ccc(OC(F)(F)F)cc2)c(Br)o1 (racemic) | 0.12 (≈ 0.237 µM) |  | 2.7 | 96 | 0.883 | 2500 | 104 |  | > 2 | 36 | 1400 | 1.69 | 0.12 (≈ 0.237 µM)
